This is an account of results in ChEMBL document CHEMBL1250521, “Design, synthesis, and preliminary biological evaluation of new isoform-selective f-current blockers” (J Med Chem, 2010).

Molecules are shown by their SMILES.

In general, EC50 refers to the concentration giving half of the maximal effect.

The target of test [1] is T1, Potassium/sodium hyperpolarization-activated cyclic nucleotide-gated channel 4 (Homo sapiens, UniProt Q9Y3Q4).
T1 sequence (Q9Y3Q4 whole entry): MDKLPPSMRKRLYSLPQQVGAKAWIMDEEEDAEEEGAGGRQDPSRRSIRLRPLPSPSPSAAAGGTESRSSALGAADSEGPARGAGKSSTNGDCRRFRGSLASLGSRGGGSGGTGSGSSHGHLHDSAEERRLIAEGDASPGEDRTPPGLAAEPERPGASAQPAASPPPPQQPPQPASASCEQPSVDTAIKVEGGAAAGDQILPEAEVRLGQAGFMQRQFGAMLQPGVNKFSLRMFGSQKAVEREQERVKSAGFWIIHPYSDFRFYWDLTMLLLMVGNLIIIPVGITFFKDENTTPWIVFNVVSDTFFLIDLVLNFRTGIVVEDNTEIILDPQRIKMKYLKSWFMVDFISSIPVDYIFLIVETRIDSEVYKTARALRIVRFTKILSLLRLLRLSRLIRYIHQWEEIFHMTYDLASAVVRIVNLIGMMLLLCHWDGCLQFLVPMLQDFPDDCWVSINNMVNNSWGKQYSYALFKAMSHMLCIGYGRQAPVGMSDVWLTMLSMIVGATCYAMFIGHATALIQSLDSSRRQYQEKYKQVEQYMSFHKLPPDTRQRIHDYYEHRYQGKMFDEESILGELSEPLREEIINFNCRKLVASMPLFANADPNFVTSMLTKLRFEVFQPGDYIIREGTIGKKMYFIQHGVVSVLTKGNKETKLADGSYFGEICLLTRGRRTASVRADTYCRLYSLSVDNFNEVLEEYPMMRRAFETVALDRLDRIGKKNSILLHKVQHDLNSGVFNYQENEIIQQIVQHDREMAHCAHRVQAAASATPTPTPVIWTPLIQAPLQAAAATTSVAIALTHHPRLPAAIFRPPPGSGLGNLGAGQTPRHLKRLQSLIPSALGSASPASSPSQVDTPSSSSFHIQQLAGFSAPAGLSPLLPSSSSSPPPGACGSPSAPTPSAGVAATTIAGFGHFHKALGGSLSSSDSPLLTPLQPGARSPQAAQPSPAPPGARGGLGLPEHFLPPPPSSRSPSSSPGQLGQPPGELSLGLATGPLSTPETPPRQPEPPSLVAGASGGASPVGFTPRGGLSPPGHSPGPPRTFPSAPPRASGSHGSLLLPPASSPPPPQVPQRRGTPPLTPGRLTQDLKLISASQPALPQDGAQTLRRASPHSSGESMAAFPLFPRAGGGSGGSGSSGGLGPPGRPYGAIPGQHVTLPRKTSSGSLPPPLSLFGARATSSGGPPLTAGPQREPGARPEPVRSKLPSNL
As to the kind of experiment: Blockade of human HCN4 expressed in HEK293 cells at -120 f-current amplitude by patch-clamp electrophysiological assay. Format: cell-based. The essentials: (§1)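 HEK293 cells stably transfected with mouse HCN1, mouse HCN2 or human HCN4. Patch-clamp recordings of hyperpolarization-activated f-current at varied concentrations to derive EC50.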

In test [2] the target is T2, Potassium/sodium hyperpolarization-activated cyclic nucleotide-gated channel 2 (Mus musculus, UniProt O88703).
T2 sequence (O88703 whole entry): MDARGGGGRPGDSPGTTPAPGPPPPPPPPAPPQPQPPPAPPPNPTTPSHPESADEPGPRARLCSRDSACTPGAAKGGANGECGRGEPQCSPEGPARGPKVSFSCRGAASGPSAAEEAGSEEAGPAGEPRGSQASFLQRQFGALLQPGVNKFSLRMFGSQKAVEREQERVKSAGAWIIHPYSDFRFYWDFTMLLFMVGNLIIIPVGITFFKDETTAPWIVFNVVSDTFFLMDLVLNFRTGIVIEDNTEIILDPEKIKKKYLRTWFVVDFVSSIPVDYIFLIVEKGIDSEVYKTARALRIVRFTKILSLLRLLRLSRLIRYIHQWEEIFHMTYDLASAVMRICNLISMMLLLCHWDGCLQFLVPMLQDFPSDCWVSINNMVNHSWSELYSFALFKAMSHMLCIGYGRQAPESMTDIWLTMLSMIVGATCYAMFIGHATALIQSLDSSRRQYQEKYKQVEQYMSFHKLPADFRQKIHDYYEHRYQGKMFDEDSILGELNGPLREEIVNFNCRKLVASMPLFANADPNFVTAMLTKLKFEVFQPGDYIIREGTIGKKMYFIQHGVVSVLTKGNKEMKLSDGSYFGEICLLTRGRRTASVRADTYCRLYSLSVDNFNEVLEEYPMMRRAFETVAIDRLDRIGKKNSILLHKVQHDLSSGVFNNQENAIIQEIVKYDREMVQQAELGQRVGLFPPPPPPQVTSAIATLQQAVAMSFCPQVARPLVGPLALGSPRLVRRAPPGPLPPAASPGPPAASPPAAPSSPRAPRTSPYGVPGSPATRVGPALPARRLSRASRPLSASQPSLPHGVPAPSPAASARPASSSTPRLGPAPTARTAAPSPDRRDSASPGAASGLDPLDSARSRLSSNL
As to the kind of experiment: Blockade of mouse HCN2 expressed in HEK293 cells at -120 f-current amplitude by patch-clamp electrophysiological assay. It is filed as cell-based. The essentials:
as §1
A general note: Patch clamp records ionic current or voltage across a cell membrane.

Test [3] deals with Potassium/sodium hyperpolarization-activated cyclic nucleotide-gated channel 1 (Mus musculus, UniProt O88704). Description: Blockade of mouse HCN1 expressed in HEK293 cells at -120 f-current amplitude by patch-clamp electrophysiological assay. It is filed as cell-based. Put shortly: as §1
Sequence of Potassium/sodium hyperpolarization-activated cyclic nucleotide-gated channel 1 (O88704 whole entry): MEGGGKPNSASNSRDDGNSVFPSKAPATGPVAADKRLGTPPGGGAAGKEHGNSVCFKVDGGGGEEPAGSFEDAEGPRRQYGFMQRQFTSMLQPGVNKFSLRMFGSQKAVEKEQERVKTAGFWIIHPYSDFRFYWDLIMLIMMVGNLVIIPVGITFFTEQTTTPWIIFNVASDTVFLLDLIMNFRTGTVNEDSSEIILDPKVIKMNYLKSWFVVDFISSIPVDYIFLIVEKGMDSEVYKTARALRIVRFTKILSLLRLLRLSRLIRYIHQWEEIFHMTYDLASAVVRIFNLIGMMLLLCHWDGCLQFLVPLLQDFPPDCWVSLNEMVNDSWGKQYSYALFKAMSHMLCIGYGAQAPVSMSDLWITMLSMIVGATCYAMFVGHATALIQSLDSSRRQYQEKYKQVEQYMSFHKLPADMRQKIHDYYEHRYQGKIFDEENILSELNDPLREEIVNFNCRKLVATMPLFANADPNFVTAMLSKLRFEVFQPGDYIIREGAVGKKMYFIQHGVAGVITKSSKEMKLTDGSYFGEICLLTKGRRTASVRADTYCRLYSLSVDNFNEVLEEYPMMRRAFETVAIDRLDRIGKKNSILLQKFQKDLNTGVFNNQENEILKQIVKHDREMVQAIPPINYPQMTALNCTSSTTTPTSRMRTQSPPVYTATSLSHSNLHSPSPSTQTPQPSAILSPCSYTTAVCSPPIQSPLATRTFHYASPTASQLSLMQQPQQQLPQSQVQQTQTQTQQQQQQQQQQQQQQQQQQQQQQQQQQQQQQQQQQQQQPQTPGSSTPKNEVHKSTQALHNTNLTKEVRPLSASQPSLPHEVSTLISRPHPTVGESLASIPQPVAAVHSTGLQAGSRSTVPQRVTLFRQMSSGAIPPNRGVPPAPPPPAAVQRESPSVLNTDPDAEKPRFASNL
Test [4] deals with Potassium/sodium hyperpolarization-activated cyclic nucleotide-gated channel 1 (Mus musculus) (UniProt O88704). Description: Blockade of mouse HCN1 expressed in HEK293 cells at 5 uM at -120 f-current amplitude by patch-clamp electrophysiological assay relative to control. Format: cell-based. Put shortly: (§2)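 Single-concentration patch-clamp screen at 5 μM on HEK293 cells stably expressing mouse HCN1 or human HCN4. f-current block normalized to control; mean ± SEM of three to five experiments.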
Sequence of Potassium/sodium hyperpolarization-activated cyclic nucleotide-gated channel 1 (Mus musculus) (O88704 whole entry): as above

Test [5] deals with T3, Potassium/sodium hyperpolarization-activated cyclic nucleotide-gated channel 4 (Homo sapiens) (UniProt Q9Y3Q4).
T3 sequence (whole entry): T1 sequence (Q9Y3Q4 whole entry)
Description: Blockade of human HCN4 expressed in HEK293 cells at 5 uM at -120 f-current amplitude by patch-clamp electrophysiological assay relative to control. Format: cell-based. The essentials: as §2

Test [6] can be described thus: Blockade of HCN in guinea pig spontaneously beating atria assessed as reduction of heart rate measured for 15 mins. Format: tissue-based, Cavia porcellus. Put shortly: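 Isolated spontaneously beating guinea pig atria; cumulative concentrations 10-9-10-4 M applied, decrease in atrial rate recorded. EC50 obtained by fitting the concentration-effect curve to the Hill equation; mean ± SEM of three to four experiments.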

The species entered for test [7] is Mus musculus. As to the kind of experiment: Selectivity ratio of EC50 for mouse HCN2 to EC50 for mouse HCN1. The essentials:
(§3)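 Selectivity expressed as the ratio of EC50 values from patch-clamp on stably transfected HEK293 cells expressing mouse HCN1, mouse HCN2 or human HCN4.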

Test [8] is described as follows: Selectivity ratio of EC50 for mouse HCN2 to EC50 for human HCN4. The essentials: as §3
The nature of test [9]: Selectivity ratio of EC50 for mouse HCN1 to EC50 for human HCN4. The essentials:
as §3

Test [10] is filed under the species Mus musculus. As to the kind of experiment: Selectivity ratio of EC50 for mouse HCN1 to EC50 for mouse HCN2. The essentials: as §3

On to `COc1ccc(CCN(C/C=C\CN2C=Cc3cc(OC)c(OC)cc3CC2=O)C/C=C\CN2C=Cc3cc(OC)c(OC)cc3CC2=O)cc1OC`, for which the results for the EC50 in test [1], in [2] and in [3] were 70.7 µM, 147 µM and 107 µM, respectively. Moreover, the residual activity in test [4] turned out to be 82%; in [5] it was 75%.
Regarding `COc1ccc([C@@H](C)CN(C)C/C=C\CN2C=Cc3cc(OC)c(OC)cc3CC2=O)cc1OC`, the EC50 is 7.1 µM in [6], 24.9 µM in test [1], 2.3 µM in [2] and 9.41 µM in [3]. The residual activity amounted to 63% in test [4] and 83% in test [5]. The Selectivity ratio in test [7] worked out at 4; in test [8] it was 10.
In the case of `COc1ccc([C@@H](C)CN(C/C=C/CN2C=Cc3cc(OC)c(OC)cc3CC2=O)C/C=C/CN2C=Cc3cc(OC)c(OC)cc3CC2=O)cc1OC`, the residual activity stood at 60% in test [4] and 73% in [5].
Consider `COc1ccc(CCN(C)CCCN2CCc3cc(OC)c(OC)cc3CC2=O)cc1OC` [ZATEBRADINE], for which the EC50 in test [6] worked out at 13.4 µM; in test [1], 8.57 µM; in [2], 5.45 µM; in [3], 16.8 µM.
On to `COc1ccc([C@@H](C)CN(C/C=C\CN2C=Cc3cc(OC)c(OC)cc3CC2=O)C/C=C\CN2C=Cc3cc(OC)c(OC)cc3CC2=O)cc1OC`, for which the concentration giving a half-maximal response (EC50) in [6] amounted to 113 µM; in test [1], 104 µM; in test [2], 18.3 µM; in test [3], 0.6 µM. Also, the Selectivity ratio in [9] came to 170; in test [10], 30. For the same compound, the residual activity in test [4] came out at 27%; in test [5], 93%.
As to `COc1ccc([C@H](C)CN(C)C/C=C/CN2C=Cc3cc(OC)c(OC)cc3CC2=O)cc1OC`, the residual activity in test [4] was 85%; in [5], 71%.
`COc1ccc([C@H](C)CN(C/C=C/CN2C=Cc3cc(OC)c(OC)cc3CC2=O)C/C=C/CN2C=Cc3cc(OC)c(OC)cc3CC2=O)cc1OC`: the residual activity in test [4] came out at 93%; in [5] it was 83%.
Consider `COc1cc2c(cc1OC)CC(=O)N(CCCN(C)C[C@H]1Cc3cc(OC)c(OC)cc31)CC2` [IVABRADINE], for which the EC50 in test [1] came out at 4.28 µM; in test [2] it was 4.52 µM; in test [3], 4.5 µM. For the same compound, the residual activity in test [4] came to 47%; in test [5], 49%.
Consider `COc1ccc(CCN(C)C/C=C\CN2C=Cc3cc(OC)c(OC)cc3CC2=O)cc1OC`, for which the EC50 in test [6] came out at 15.8 µM; in test [1], 7.14 µM; in [2] it was 24.6 µM; in test [3], 5.6 µM. In addition, the residual activity was 53% in test [4] and 59% in test [5].
As for `COc1ccc([C@H](C)CN(C/C=C\CN2C=Cc3cc(OC)c(OC)cc3CC2=O)C/C=C\CN2C=Cc3cc(OC)c(OC)cc3CC2=O)cc1OC`, the values for the EC50 in [1], in test [2] and in test [3] were 136 µM, 50.1 µM and 17.9 µM, respectively. For the same compound, the residual activity in test [4] is 76%; in test [5], 92%.
Consider `COc1ccc(CCN(C)C/C=C/CN2C=Cc3cc(OC)c(OC)cc3CC2=O)cc1OC`, for which the EC50 in [6] is 11.3 µM; in test [1], 7.23 µM; in test [2], 17.2 µM; in test [3], 2.31 µM. Also, the results for the residual activity in test [4] and in test [5] were 35% and 53%, respectively.
Consider `COc1ccc([C@@H](C)CN(C)C/C=C/CN2C=Cc3cc(OC)c(OC)cc3CC2=O)cc1OC`, for which the results for the residual activity in test [4] and in test [5] were 85% and 72%, respectively.
For `COc1ccc([C@H](C)CN(C)C/C=C\CN2C=Cc3cc(OC)c(OC)cc3CC2=O)cc1OC`, the EC50 in test [1] amounted to 31.6 µM; in test [2], 25.5 µM; in test [3], 31.3 µM. In addition, the residual activity in test [4] came to 76%; in test [5], 91%.
